Data set [1] deals with Rattus norvegicus. As to the kind of experiment: CLtot at a dose of 4 mg/kg in Rat Plasma after iv administration. Format: organism-based. More on the design: dose 4 mg/kg. Summed up:
(§1)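 Rats given a single iv dose via the right femoral vein after full recovery from anaesthesia, then a saline flush. Free drug dissolved in DMSO/10 mM H3PO4 (10/1); sodium salt in water. Blood (200 µL) drawn from a left femoral artery cannula at 2, 5, 10, 30 min and 1, 3, 5, 7 h. Plasma diluted in H3PO4 with camptothecin internal standard.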

Data set [2] concerns Rattus norvegicus. As to the kind of experiment: Vdss at a dose of 4 mg/kg in Rat Plasma after iv administration. The format is organism-based. Further details: dose 4 mg/kg. Summed up: as §1
Data set [3] has as its system Mus musculus. As to the kind of experiment: Evaluated for survival time of P388/ADM Leukemia implanted female CDF1 Mice at a dose of 50 mg/kg. The format is functional. Summed up:
(§2)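 Female CDF1 mice inoculated intraperitoneally on day 0 with 1 × 10^6 P388 or P388/ADM (adriamycin-resistant, MDR-expressing) cells per mouse. Intravenous dosing on days 1, 5 and 9; doses listed are total mg/kg. Survival monitored for 40 days, reported as mean ± SD days. T/C% = (mean survival days of treated group / mean survival days of control group) × 100.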

For data set [4], the system named is Mus musculus. As to the kind of experiment: Inhibition rate of tumor growth at 100 mg/kg single iv administration against Meth A fibrosarcoma cells in BALB/c Mice. Format: functional. Summed up:
(§3)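 Male BALB/c mice, 7 weeks old (five per group), inoculated s.c. with Meth A cells at 5 × 10^5 cells/mouse on day 0. Single i.v. injection on day 5, doses expressed as free drug equivalent; control group given saline. Tumors weighed on day 21 (mean ± SD); inhibition rate derived from tumor weight relative to control.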

The subject of data set [5] is Mus musculus. The data set is described as follows: Ratio between mean survival days of treated group and control group at a dose of 50 mg/kg. The format is functional. Summed up: as §2
Data set [6] relates to Mus musculus. The data set is described as follows: Antitumor activity evaluated as tumor weight on day 21 of Meth A Fibrosarcoma in BALB/c mice at a dose of 50 mg/kg administered intravenously on day 5. The format is functional. The conditions noted are these: route intravenous. In outline: (§4)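 Meth A cells, 5 × 10^5/mouse, inoculated subcutaneously on day 0 into 7 week old male BALB/c mice, five per group. A single intravenous injection on day 5; saline for controls. Tumours weighed on day 21. Doses in mg/kg expressed as free drug. Inhibition rate derived from tumour weight relative to the saline control group.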

In data set [7] the test system is Mus musculus. The data set is described as follows: Evaluated for survival time of P388 Leukemia implanted female CDF1 Mice at a dose of 50 mg/kg. The format is functional. Summed up:
as §2

The test system of data set [8] is Mus musculus. As to the kind of experiment: Antitumor activity evaluated as tumor weight on day 21 of Meth A Fibrosarcoma in BALB/c mice at a dose of 100 mg/kg administered intravenously on day 5. The format is functional. The conditions noted are these: route intravenous. Summed up: as §4
Data set [9] has as its system Mus musculus. The data set is described as follows: Evaluated for survival time of P388/ADM Leukemia implanted female CDF1 Mice at a dose of 100 mg/kg. The format is functional. Summed up:
as §2

Data set [10] relates to Mus musculus. As to the kind of experiment: Antitumor activity evaluated as tumor weight on day 21 of Meth A Fibrosarcoma in BALB/c mice at a dose of 25 mg/kg administered intravenously on day 5. Format: functional. The conditions noted are these: route intravenous. In outline:
as §4

Data set [11] concerns Mus musculus. As to the kind of experiment: (§5) Inhibition rate of tumor growth at 25 mg/kg single iv administration against Meth A fibrosarcoma cells in BALB/c Mice. Format: functional. Summed up:
as §3

Data set [12] has as its system Mus musculus. The data set is described as follows: Evaluated for survival time of P388 Leukemia implanted female CDF1 Mice at a dose of 100 mg/kg. Format: functional. Summed up: as §2
Data set [13] has as its system Mus musculus. The data set is described as follows: Ratio between mean survival days of treated group and control group at a dose of 25 mg/kg. Format: functional. Summed up: as §2
Data set [14] relates to Mus musculus. The data set is described as follows: Inhibition rate of tumor growth at 50 mg/kg single iv administration against Meth A fibrosarcoma cells in BALB/c Mice. Format: functional. Summed up: as §3
For data set [15], the system named is Mus musculus. The data set is described as follows: Ratio between mean survival days of treated group and control group at a dose of 100 mg/kg. Format: functional. Summed up:
as §2

Data set [16] concerns Mus musculus. The description is as §5. The format is functional. Summed up:
as §4
The source holds these as a separate data set.

Data set [17] is described as follows: Maximum plasma concentration at a dose of 4 mg/kg in Rat Plasma after iv administration. The format is ADME, organism-based. More on the design: dose 4 mg/kg, route intravenous. Summed up:
as §1

Data set [18] in a line: Mean residence time at a dose of 4 mg/kg in Rat Plasma after iv administration. More on the design: dose 4 mg/kg, route intravenous. The format is ADME, organism-based. Summed up:
as §1

Data set [19] can be described thus: (§6) Half life at a dose of 4 mg/kg in Rat Plasma after iv administration. The format is ADME, organism-based. More on the design: dose 4 mg/kg, route intravenous. Summed up:
as §1

A short description of data set [20]: Tmax at a dose of 4 mg/kg in Rat Plasma after iv administration. Format: ADME, organism-based. Further details: dose 4 mg/kg, route intravenous. In outline: as §1
Data set [21] is filed under the species Rattus norvegicus. The data set is described as follows: (§7) Area under curve of the compound was determined. The format is ADME, organism-based. Particulars: in vivo. In outline:
as §1

The subject of data set [22] is Mus musculus. The data set is described as follows: Evaluated for survival time of P388/ADM Leukemia implanted female CDF1 Mice at a dose of 25 mg/kg.
Data set [23] concerns Mus musculus. The data set is described as follows: Evaluated for survival time of P388 Leukemia implanted female CDF1 Mice at a dose of 25 mg/kg. Format: functional. Summed up: as §2
Data set [24] is filed under the species Mus musculus. The data set is described as follows: Ratio between mean survival days of treated group and control group. Format: functional. Summed up: as §2
A short description of data set [25]: as §7. Format: ADME. Summed up:
(§8)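 Rats given a single i.v. dose via right femoral vein after recovery from anesthesia, then saline flush. Blood drawn from left femoral artery cannula at 2, 5, 10, 30 min and 1, 3, 5, 7 h. Plasma diluted in 0.146 M H3PO4 with CPT internal standard, then on-line SPE and C18 HPLC with fluorescence detection (ex 390/em 513 nm). LOQ 2 ng/mL. Noncompartmental analysis; AUCinf by trapezoidal rule with extrapolation; n = 1–2 rats.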

The nature of data set [26]: as §6. Format: ADME, organism-based. More on the design: dose 4 mg/kg, route intravenous. In outline:
as §8
The source holds these as a separate data set.

Broadly, the T/C is the ratio of treated to control. By Cmax is commonly meant the highest concentration seen after dosing. As a reminder, the MRT inf is the average time that molecules of a dose stay in the body. What is called half-life is how long it takes for the measured level to halve. Read a high half-life as slow loss. By Tmax is commonly meant the time from dosing to the highest level.

Each structure is given as a SMILES string. “And” between values parts separate entries of the source, which are not always exact repeats. Equal entries are not always repeated.

In the case of `CCc1c2c(nc3ccc(N)cc13)-c1cc3c(c(=O)n1C2)COC(=O)[C@]3(O)CC` [listing 1 of 2 here], in the data set with Rattus norvegicus [1], the CL (mL.min-1.kg-1) is 40.3 and 34.5. Also, the Vdss in the data set with Rattus norvegicus [2] was 2.65 L/kg and 2.37 L/kg.

With `CCc1c2c(nc3ccc(OC(=O)N4CCC(N5CCCCC5)CC4)cc13)-c1cc3c(c(=O)n1C2)COC(=O)[C@]3(O)CC` [IRINOTECAN], the Survival time in the data set on Mus musculus [3] stood at 14.7 days; in the data set on Mus musculus [7], 14.5 days; in the data set on Mus musculus [9], 15.7 days; with Mus musculus [12], 17.5 days. Moreover, the Inhibition rate with Mus musculus [4] was determined as 52.7%; with Mus musculus [14], 46.6%. For the same molecule, the T/C was 189% in the data set with Mus musculus [5]; 172% and 129% in the data set on Mus musculus [13]; 228% in the data set on Mus musculus [15]. The Antitumor activity in the data set on Mus musculus [6] is listed as 1.31 g; in the data set with Mus musculus [8], 1.16 g; with Mus musculus [10], 1.24 g; in the data set on Mus musculus [11], 49.5%.

In the case of `CCc1c2c(nc3ccc(N)cc13)-c1cc3c(c(=O)n1C2)COC(=O)[C@]3([O-])CC.[Na+]`, the figures for the Inhibition rate in the data set with Mus musculus [4], with Mus musculus [16] and in the data set on Mus musculus [14] were 69.3%, 62.3% and 64%, respectively. The Antitumor activity in the data set on Mus musculus [6] is on record as 0.88 g; with Mus musculus [8], 0.88 g; in the data set on Mus musculus [10] it was 0.93 g. For the same molecule, in data set [17], the maximum concentration (Cmax) is 10500 ng/mL. Besides, the MRT inf in data set [18] came out at 1.09 h. In [19], this molecule had a half-life of 2.26 h. Besides, the Tmax in data set [20] was 2 min. This molecule also yielded an AUC inf in the data set filed under Rattus norvegicus [21] of 1.71 µg/h/mL.

With `COc1cccc2c1C(=O)c1c(O)c3c(c(O)c1C2=O)C[C@@](O)(C(=O)CO)C[C@@H]3O[C@H]1C[C@H](N)[C@H](O)[C@H](C)O1` [DOXORUBICIN], the Activity was 9.8 days in the data set on Mus musculus [22] and 20 days in the data set on Mus musculus [23]. Further, the T/C in the data set filed under Mus musculus [24] was 261% and 102%.

In [25], `CCc1c2c(nc3ccc(N)cc13)-c1cc3c(c(=O)n1C2)COC(=O)[C@]3(O)CC` [listing 2 of 2 here] had an AUC inf of 2.08 µg/h/mL. For the same molecule, the highest level in data set [17] (Cmax) was 10500 ng/mL. Besides, the mean residence time (MRT inf) in data set [18] was 1.09 h. Further, the Tmax in data set [20] is 2 min. Also, the half-life in data set [26] is 2.25 h.

The values above are taken from ChEMBL document CHEMBL1148490, “Synthesis, characterization, and preliminary in vivo tests of new poly(ethylene glycol) conjugates of the antitumor agent 10-amino-7-ethylcamptothecin” (J Med Chem, 2004).
